In brackets after ≈: the same amount, converted by molar mass.
How the values were obtained:
[1] = tested on: Human immunodeficiency virus 1; test: Antiviral activity against HIV-1 3B infected in human MT4 cells assessed as protection against virus-induced cytopathogenicity at 125 ug/ml; type: functional
Outline: (§1)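 MT-4 cells infected with HIV-1 (IIIB) or HIV-2 (ROD), with maximum protection (%) against virus-induced cytopathicity recorded at 125 of compound.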

[2] = tested on: Human alphaherpesvirus 1; test: Antiviral activity against HSV1 KOS infected in HEL cells assessed as protection against virus-induced cytopathogenicity; type: functional; conditions: Human alphaherpesvirus 1, KOS
[3] = Cytotoxicity against african green monkey Vero cells assessed as change in cell morphology; type: cell-based; conditions: chlorocebus sabaeus
Outline: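 Vero cell cultures were used for the broad-spectrum antiviral screen. The MCC endpoint is the lowest concentration that causes a microscopically detectable alteration of cell morphology. Activity was called when 5 × MIC < MCC.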

[4] = tested on: HeLa; test: Cytotoxicity against human HeLa cells assessed as change in cell morphology; type: functional
Outline: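 The minimum cytotoxic concentration (MCC) is the concentration causing a microscopically detectable alteration of cell morphology in the uninfected host cell culture.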

[5] = tested on: Sindbis virus; test: Antiviral activity against Sindbis virus infected in african green monkey Vero cells assessed as protection against virus-induced cytopathogenicity; type: functional
[6] = Cytotoxicity against Cytomegalovirus infected HEL cells assessed as change in cell morphology; type: cell-based; conditions: human
Outline: (§2)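 HEL cell cultures examined under the microscope. Minimal cytotoxic concentration (MCC) is the concentration that causes a microscopically detectable alteration of cell morphology. Compounds were tested at subtoxic concentrations alongside the antiviral tests.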

[7] = tested on: Vesicular stomatitis virus; test: Antiviral activity against Vesicular stomatitis virus infected in human HeLa cells assessed as protection against virus-induced cytopathogenicity; type: functional
[8] = Cytotoxicity against HEL cells assessed as change in cell morphology; type: cell-based; conditions: human; outline: as §2
[9] = Cytotoxicity against HIV-1 3B infected human MT4 cells; type: cell-based; conditions: HIV-1 3B-infected MT4 cells
[10] = tested on: Coxsackievirus B4; test: Antiviral activity against Coxsackievirus B4 infected in human HeLa cells assessed as protection against virus-induced cytopathogenicity; type: functional; conditions: Enterovirus B
[11] = tested on: Vesicular stomatitis virus; test: Antiviral activity against sVesicular stomatitis virus infected in HEL cells assessed as protection against virus-induced cytopathogenicity; type: functional
[12] = tested on: Human betaherpesvirus 5; test: Antiviral activity against Cytomegalovirus AD169 infected in HEL cells assessed as reduction in virus plaque formation; type: functional, organism-based; conditions: Human betaherpesvirus 5, AD169, HEL
Outline: (§3)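 Plaque reduction in HEL cells against CMV (AD-169, Davis) or VZV (TK⁺ OKA, TK⁻ 07/1), using a virus input of 20 PFU. EC50 is the concentration that reduced plaque formation by 50%.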

[13] = tested on: Human alphaherpesvirus 3; test: Antiviral activity against thymidine kinase deficient Varicella Zoster Virus 07/1 infected in HEL cells assessed as reduction in virus plaque formation; type: functional, organism-based; conditions: Human alphaherpesvirus 3, 07/1, HEL; outline: as §3
[14] = tested on: Mammalian orthoreovirus 1; test: Antiviral activity against Reovirus 1 infected in african green monkey Vero cells assessed as protection against virus-induced cytopathogenicity; type: functional
[15] = tested on: Human alphaherpesvirus 1; test: Antiviral activity against acyclovir-resistant thymidine kinase-deficient HSV1 KOS infected in human HEL cells assessed as protection against virus-induced cytopathogenicity; type: functional; conditions: Human alphaherpesvirus 1, KOS
[16] = tested on: Human immunodeficiency virus 2; test: Antiviral activity against HIV-2 ROD infected human MT4 cells assessed as protection against virus-induced cytopathogenicity; type: functional, organism-based; conditions: Human immunodeficiency virus 2, ISOLATE ROD
Outline: (§4)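 HIV-1 (IIIB) or HIV-2 (ROD) infection of MT-4 cells, scored as protection against virus-induced cytopathicity. IC50 was derived from protection.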

[17] = tested on: Human alphaherpesvirus 3; test: Antiviral activity against Varicella Zoster Virus OKA infected in HEL cells assessed as reduction in virus plaque formation; type: functional, organism-based; conditions: Human alphaherpesvirus 3, OKA; outline: as §3
[18] = tested on: Respiratory syncytial virus; test: Antiviral activity against RSV infected in human HeLa cells assessed as protection against virus-induced cytopathogenicity; type: functional
[19] = tested on: Human respirovirus 3; test: Antiviral activity against Parainfluenza-3 virus infected in african green monkey Vero cells assessed as protection against virus-induced cytopathogenicity; type: functional
[20] = Cytotoxicity against Varicella Zoster Virus infected human […] cells assessed as reduction in cell growth; type: cell-based
[21] = tested on: Human immunodeficiency virus 1; test: Antiviral activity against HIV-1 3B infected human MT4 cells assessed as protection against virus-induced cytopathogenicity; type: functional, organism-based; conditions: Human immunodeficiency virus 1, 3B; outline: as §4
[22] = Cytotoxicity against Cytomegalovirus infected HEL cells assessed as reduction in cell growth; type: cell-based; conditions: human
[23] = tested on: Coxsackievirus B4; test: Antiviral activity against Coxsackievirus B4 infected in african green monkey Vero cells assessed as protection against virus-induced cytopathogenicity; type: functional; conditions: Enterovirus B
[24] = tested on: Cytomegalovirus; test: Antiviral activity against Cytomegalovirus Davis infected in HEL cells assessed as reduction in virus plaque formation; type: functional, organism-based; conditions: Human betaherpesvirus 5, Davis; outline: as §3
[25] = Cytotoxicity against Varicella Zoster Virus infected human […] cells assessed as change in cell morphology; type: cell-based
[26] = tested on: Human immunodeficiency virus 2; test: Antiviral activity against HIV-2 ROD infected in human MT4 cells assessed as protection against virus-induced cytopathogenicity at 125 ug/ml; type: functional, ISOLATE ROD; outline: as §1
[27] = tested on: Human alphaherpesvirus 2; test: Antiviral activity against Herpes simplex virus 2 infected in HEL cells assessed as protection against in virus-induced cytopathogenicity; type: functional
[28] = tested on: Punta Toro virus; test: Antiviral activity against Punta Toro virus infected in african green monkey Vero cells assessed as protection against virus-induced cytopathogenicity; type: functional

CCNC(=S)Nc1ccc(NS(C)(=O)=O)c(Oc2ccccc2)c1
Activity [1]: 97%
MIC50 [2]: 120 µg/mL (≈ 328 µM)
MCC [3]: 200 µg/mL
MCC [4]: 200 µg/mL
MIC50 [5]: > 40 µg/mL
CC50 [6]: > 100 µg/mL
MIC50 [7]: > 40 µg/mL
MCC [8]: > 200 µg/mL
CC50 [9]: > 125 µg/mL
MIC50 [10]: > 40 µg/mL
MIC50 [11]: > 200 µg/mL
EC50 [12]: > 100 µg/mL
EC50 [13]: > 100 µg/mL
MIC50 [14]: > 40 µg/mL
MIC50 [15]: 120 µg/mL (≈ 328 µM)
IC50 [16]: 65.9 µg/mL (≈ 180 µM)
EC50 [17]: > 100 µg/mL
MIC50 [18]: > 40 µg/mL
MIC50 [19]: ≥ 24 µg/mL
CC50 [20]: > 100 µg/mL
IC50 [21]: 54.8 µg/mL (≈ 150 µM)
CC50 [22]: > 100 µg/mL
MIC50 [23]: > 40 µg/mL
EC50 [24]: > 100 µg/mL
CC50 [25]: > 100 µg/mL
Activity [26]: 89.5%
MIC50 [27]: 120 µg/mL (≈ 328 µM)
MIC50 [28]: > 40 µg/mL

— ChEMBL document CHEMBL1153581, “Synthesis, antiviral and anticancer activity of some novel thioureas derived from N-(4-nitro-2-phenoxyphenyl)-methanesulfonamide” (Eur J Med Chem, 2009)
